Paper PMC5554913 (ACS Medicinal Chemistry Letters, 2017)

Columns and labels:
[1] = tested on: human lymphoblasts (CRL-8155); test: Mammalian cell growth inhibition; assay type: cell-based; details: CRL-8155 cell line
Hep G2 cell line = test: Cytotoxicity on Hep G2 cell line; assay type: cell-based
[2] = tested on: T. brucei brucei strain BF427; test: T. brucei growth inhibition; assay type: cell-based; details: for improvement in potency compared to compound 1: T. brucei EC50 vs compound 1
CYP3A4 = CYP3A4 (Homo sapiens, UniProt P08684); test: CYP3A4 inhibition; assay type: in vitro ADME
CYP3A4, sequence (P08684 whole entry, species assumed): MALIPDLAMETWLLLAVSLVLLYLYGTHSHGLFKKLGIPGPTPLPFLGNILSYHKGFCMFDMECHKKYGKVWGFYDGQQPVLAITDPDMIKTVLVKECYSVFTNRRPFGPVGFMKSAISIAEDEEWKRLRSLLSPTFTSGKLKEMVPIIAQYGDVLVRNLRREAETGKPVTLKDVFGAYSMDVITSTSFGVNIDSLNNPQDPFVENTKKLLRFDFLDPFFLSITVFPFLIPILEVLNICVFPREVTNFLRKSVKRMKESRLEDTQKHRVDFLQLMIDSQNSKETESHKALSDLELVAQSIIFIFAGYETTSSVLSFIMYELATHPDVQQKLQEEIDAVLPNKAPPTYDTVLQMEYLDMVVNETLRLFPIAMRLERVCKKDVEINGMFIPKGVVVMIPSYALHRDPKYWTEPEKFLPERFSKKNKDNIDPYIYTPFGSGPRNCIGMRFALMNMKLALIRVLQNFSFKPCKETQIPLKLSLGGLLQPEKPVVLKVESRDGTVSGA

[3] = tested on: T. brucei rhodesiense STIB900; test: Mouse efficacy model of acute T. brucei infection; assay type: in vivo; details: five mice, T. brucei rhodesiense STIB900, 50 mg/kg oral gavage b.i.d. days 2-5
Summary of the method: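 Mice were infected with T. brucei rhodesiense STIB900 on day 0 and placed in groups of five. Test compound was given at 50 mg/kg by oral gavage twice daily on days 2–5, with a vehicle-treated group. Cure meant no detectable parasitemia […] through 60 days postinfection.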

[4] = Metabolic stability in pooled mouse liver microsomes; assay type: in vitro ADME; details: microsome T1/2, mouse microsomes
Summary of the method: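 Half-life of test compound measured in mouse liver microsomes. Testosterone and dextromethorphan HBr were run alongside as controls and had to fall within acceptable ranges.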

## COc1ccc(N2C(=O)CN(Cc3ccccc3)C2=S)cc1Cl [Compound 1]
[1]
  cytotoxicity on CRL-8155: no detected cytotoxicity
Hep G2 cell line
  cytotoxicity on Hep G2: no detected cytotoxicity

## COc1ccc(N2C(=O)CN(Cc3ccccc3)C2=S)cc1N(C)C [Compound 37]
[2]; T. brucei EC50 vs compound 36
  drop in activity compared to 36: 30 fold

## COc1ccc(N2C(=O)CN(Cc3cccc(F)c3)C2=S)cc1Cl [Compound 40]
[2]; T. brucei EC50 vs compound 39
  decrease in potency compared to 39: 18 fold

## CN(C)c1ccc(N2C(=O)CN(Cc3ccc(F)cc3)C2=S)cc1Cl [Compound 68, 1-(4-fluorobenzyl)-3-(4-dimethylamino-3-chlorophenyl)-2-thiohydantoin]
[2]
  improvement in potency compared to compound 1: > 100 fold
CYP3A4
  IC50: 12.8 µM
[3]
  cures (absence of detectable parasitemia for 60 days postinfection): 5/5

## COc1cc(N2C(=O)CN(Cc3ccc(F)cc3Cl)C2=S)ccc1N(C)C [Compound 76, 1-(2-chloro-4-fluorobenzyl)-3-(4-dimethylamino-3-methoxyphenyl)-2-thiohydantoin]
[2]
  improvement in potency compared to compound 1: > 100 fold
[3]
  cures (absence of detectable parasitemia for 60 days postinfection): 5/5

## C[C@]12CC[C@H]3[C@@H](CCC4=CC(=O)CC[C@@]43C)[C@@H]1CC[C@@H]2O [Testosterone]
[4]
  half-life at 1.5 µM: 3.97 min

## COc1ccc2c(c1)[C@]13CCCC[C@@H]1[C@H](C2)N(C)CC3 [dextromethorphan HBr]
[4]
  half-life at 1.5 µM: 9.51 min
